# pEC50, pIC50: −log10 of the molar value. Activity calls are given as the source filed them. The rule behind the calls is not given here.
# Tests used:
# [1] = Plasma clearance in dog at 1 mg/kg, iv and 3 mg/kg, po; assay type: ADME, organism-based, Canis lupus familiaris
# Outline: (§1)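 Dog PK with 1.0 mg/kg IV and 3.0 mg/kg PO doses, based on plasma analysis. Parameters: dose-normalized AUC (μM h kg/mg), plasma clearance (mL/min/kg), T1/2 (h) and oral bioavailability (%).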
# [2] = Oral bioavailability in rat at 3 mg/kg; assay type: ADME, organism-based; conditions: in vivo
# Outline: (§2)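 Rat PK with 1.0 mg/kg IV and 3.0 mg/kg PO doses, based on plasma analysis. Parameters: Cmax, dose-normalized AUC (μM h kg/mg), plasma clearance (mL/min/kg), Vdss (L/kg), T1/2 (h) and oral bioavailability (%).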
# [3] = biological target: Cav1.2 (voltage-dependent L-type calcium channel subunit alpha-1C) (Homo sapiens, UniProt Q13936); assay: Blockade of Cav1.2 channel at 10 uM by fluorescent calcium-influx assay
# Outline: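 Cav1.2 (L-type) channel block measured with a fluorescent calcium-influx FLIPR assay. Results are reported as % inhibition at 10 μM test concentration.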
# [4] = biological target: T1, Nuclear receptor subfamily 1 group I member 2 (Homo sapiens, UniProt O75469); assay: Activity at PXR by induction assay
# T1 sequence (O75469 whole entry): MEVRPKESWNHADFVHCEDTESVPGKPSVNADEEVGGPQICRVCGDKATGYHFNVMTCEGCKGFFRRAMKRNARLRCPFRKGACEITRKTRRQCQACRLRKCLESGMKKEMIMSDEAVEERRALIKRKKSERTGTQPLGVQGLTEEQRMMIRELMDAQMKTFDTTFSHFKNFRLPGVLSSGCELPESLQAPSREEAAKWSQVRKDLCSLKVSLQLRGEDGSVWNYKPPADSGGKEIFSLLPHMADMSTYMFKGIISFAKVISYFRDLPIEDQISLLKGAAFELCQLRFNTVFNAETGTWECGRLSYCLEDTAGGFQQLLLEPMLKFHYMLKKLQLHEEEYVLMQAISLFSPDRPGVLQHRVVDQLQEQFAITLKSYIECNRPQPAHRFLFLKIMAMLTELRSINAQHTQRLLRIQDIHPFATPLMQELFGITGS
# [5] = Metabolic stability in human liver microsomes assessed as compound remaining after 60 mins; assay type: ADME, Microsome; conditions: read-out: Stability
# Outline: (§3)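 Compounds incubated with human or rat liver microsomes for 60 min. Read-out is the percent of parent compound remaining.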
# [6] = Metabolic stability in rat liver microsomes assessed as compound remaining after 60 mins; assay type: ADME, Microsome; conditions: read-out: Stability; outline: as §3
# Rattus norvegicus [7] = assay: Dose normalized AUC in rat at 1 mg/kg, iv and 3 mg/kg, po; assay type: ADME, organism-based; conditions: in vivo; outline: as §2
# [8] = Plasma clearance in rat at 1 mg/kg, iv and 3 mg/kg, po; assay type: ADME, organism-based; outline: as §2
# [9] = Half life in rat at 1 mg/kg, iv and 3 mg/kg, po; assay type: ADME, organism-based; conditions: in vivo; outline: as §2
# Canis familiaris [10] = assay: Dose normalized AUC in dog at 1 mg/kg, iv and 3 mg/kg, po; assay type: ADME, organism-based, Canis lupus familiaris; conditions: in vivo; outline: as §1
# [11] = Half life in dog at 1 mg/kg, iv and 3 mg/kg, po; assay type: ADME, organism-based, Canis lupus familiaris; conditions: in vivo; outline: as §1
# [12] = Oral bioavailability in dog at 3 mg/kg; assay type: ADME, organism-based, Canis lupus familiaris; conditions: in vivo
# Cytochrome P450 3A4 = Cytochrome P450 3A4 (Homo sapiens, UniProt P08684); assay: Inhibition of CYP3A4; assay type: ADME
# Cytochrome P450 2D6 = Cytochrome P450 2D6 (Homo sapiens, UniProt P10635); assay: Inhibition of CYP2D6; assay type: ADME
# Cytochrome P450 2C9 = Cytochrome P450 2C9 (Homo sapiens, UniProt P11712); assay: Inhibition of CYP2C9; assay type: ADME
# Rattus norvegicus [13] = assay: Antinociceptive activity in rat assessed as reversal of complete Freund's adjuvant-induced pain at 3 mg/kg, po after 1 hr; assay type: functional
# Outline: (§4)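 Rat CFA-induced inflammatory pain model, oral dosing. Mechanical allodynia assessed by paw pressure and expressed as % reversal. Plasma and brain drug levels measured at 3 h post-dose.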
# Rattus norvegicus [14] = assay: Antinociceptive activity in rat assessed as reversal of complete Freund's adjuvant-induced pain at 3 mg/kg, po after 3 hrs; assay type: functional; outline: as §4
# Rattus norvegicus [15] = assay: Antinociceptive activity in rat assessed as reversal of complete Freund's adjuvant-induced pain at 3 mg/kg, po after 8 hrs; assay type: functional; outline: as §4
# Rattus norvegicus [16] = assay: Antinociceptive activity in rat assessed as reversal of complete Freund's adjuvant-induced pain at 10 mg/kg, po after 1 hr; assay type: functional; outline: as §4
# Rattus norvegicus [17] = assay: Antinociceptive activity in rat assessed as reversal of complete Freund's adjuvant-induced pain at 10 mg/kg, po after 3 hrs; assay type: functional; outline: as §4
# Rattus norvegicus [18] = assay: Antinociceptive activity in rat assessed as reversal of complete Freund's adjuvant-induced pain at 10 mg/kg, po after 8 hrs; assay type: functional; outline: as §4
# Rattus norvegicus [19] = assay: Antinociceptive activity in rat assessed as reversal of complete Freund's adjuvant-induced pain at 30 mg/kg, po after 1 hr; assay type: functional; outline: as §4
# Rattus norvegicus [20] = assay: Antinociceptive activity in rat assessed as reversal of complete Freund's adjuvant-induced pain at 30 mg/kg, po after 3 hrs; assay type: functional; outline: as §4
# Rattus norvegicus [21] = assay: Antinociceptive activity in rat assessed as reversal of complete Freund's adjuvant-induced pain at 30 mg/kg, po after 8 hrs; assay type: functional; outline: as §4
# Rattus norvegicus [22] = assay: Antiallodynic activity in rat spinal nerve ligation model of neuropathic pain assessed as reversal of mechanical allodynia at 10 mg/kg, po after 1 hr; assay type: functional
# Outline: (§5)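 Rat spinal nerve ligation neuropathic pain model, oral dosing. Read-out is % reversal of mechanical allodynia. Plasma and brain drug levels measured at 1 h. An efficacious (EC50) plasma exposure was derived.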
# Rattus norvegicus [23] = assay: Antiallodynic activity in rat spinal nerve ligation model of neuropathic pain assessed as reversal of mechanical allodynia at 10 mg/kg, po after 3 hrs; assay type: functional; outline: as §5
# Rattus norvegicus [24] = assay: Antiallodynic activity in rat spinal nerve ligation model of neuropathic pain assessed as reversal of mechanical allodynia at 10 mg/kg, po after 8 hrs; assay type: functional; outline: as §5
# Rattus norvegicus [25] = assay: Antiallodynic activity in rat spinal nerve ligation model of neuropathic pain assessed as reversal of mechanical allodynia at 30 mg/kg, po after 1 hr; assay type: functional; outline: as §5
# Rattus norvegicus [26] = assay: Antiallodynic activity in rat spinal nerve ligation model of neuropathic pain assessed as reversal of mechanical allodynia at 30 mg/kg, po after 3 hrs; assay type: functional; outline: as §5
# Rattus norvegicus [27] = assay: Antiallodynic activity in rat spinal nerve ligation model of neuropathic pain assessed as reversal of mechanical allodynia at 30 mg/kg, po after 8 hrs; assay type: functional; outline: as §5
# [28] = Volume of distribution at steady state in rat at 1 mg/kg, iv and 3 mg/kg, po; assay type: ADME, organism-based; conditions: in vivo, read-out: Vdss; outline: as §2
# [29] = Cmax in rat at 1 mg/kg, iv and 3 mg/kg, po; assay type: ADME, organism-based; conditions: in vivo; outline: as §2
# [30] = Plasma concentration in rat at 30 mg/kg, po after 3 hrs; assay type: ADME, organism-based; parameters: dose 30 mg/kg, route oral; conditions: read-out: Activity; outline: as §4
# [31] = Drug level in rat brain at 30 mg/kg, po after 3 hrs; assay type: ADME, organism-based; parameters: dose 30 mg/kg, route oral; conditions: read-out: Activity; outline: as §4
# [32] = Plasma concentration in rat spinal nerve ligation model at 30 mg/kg, po after 1 hrs; assay type: ADME, organism-based; parameters: dose 30 mg/kg, route oral; conditions: read-out: Activity; outline: as §5
# [33] = Drug level in spinal nerve ligation model rat brain at 30 mg/kg, po after 1 hrs; assay type: ADME, organism-based; parameters: dose 30 mg/kg, route oral; conditions: read-out: Activity; outline: as §5
# Rattus norvegicus [34] = species on record: Rattus norvegicus; assay: Neurotoxicity in rat assessed as impairment of motor coordination at 8 uM plasma concentration by rotarod test; assay type: toxicity, organism-based; conditions: in vivo
# Outline: (§6)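 Rat Rotarod motor coordination test after IV doses of 3 and 10 mg/kg. Plasma and brain drug concentrations determined alongside coordination impairment.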
# Rattus norvegicus [35] = species on record: Rattus norvegicus; assay: Neurotoxicity in rat assessed as impairment of motor coordination at 6 uM brain concentration by rotarod test; assay type: toxicity, organism-based; conditions: in vivo; outline: as §6
# Plasma = assay: Plasma concentration in rat at 3 mg/kg, iv; assay type: ADME, organism-based; parameters: dose 3 mg/kg, route intravenous; conditions: in vivo, read-out: Drug uptake; outline: as §6
# Brain = assay: Drug level in rat brain at 3 mg/kg, iv; assay type: ADME, organism-based; parameters: dose 3 mg/kg, route intravenous; conditions: in vivo, read-out: Drug uptake; outline: as §6
# Rattus norvegicus [36] = species on record: Rattus norvegicus; assay: Neurotoxicity in rat assessed as impairment of motor coordination at 1.9 uM plasma concentration by rotarod test; assay type: toxicity, organism-based; conditions: in vivo; outline: as §6
# Rattus norvegicus [37] = species on record: Rattus norvegicus; assay: Neurotoxicity in rat assessed as impairment of motor coordination at 1.4 uM brain concentration by rotarod test; assay type: toxicity, organism-based; conditions: in vivo; outline: as §6
# Rattus norvegicus [38] = species on record: Rattus norvegicus; assay: Antiallodynic activity in rat spinal nerve ligation model of neuropathic pain assessed as reversal of mechanical allodynia at 0.44 uM plasma concentration; assay type: functional, organism-based; outline: as §5
# Canis familiaris [39] = species on record: Canis familiaris; assay: Cardiotoxicity in dog assessed as reduction in mean arterial pressure at >2 uM plasma concentration; assay type: toxicity, organism-based, Canis lupus familiaris
# Outline: (§7)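 Barbiturate-anesthetized, ventilated dogs given rising IV doses of 1, 3 and 10 mg/kg. Mean arterial pressure and heart rate recorded against plasma drug concentration.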
# Canis familiaris [40] = species on record: Canis familiaris; assay: Cardiotoxicity in dog assessed as reduction in heart rate at maximal plasma exposure; assay type: toxicity, organism-based, Canis lupus familiaris; parameters: scale not given: the % may be the effect or the level left; outline: as §7
# Cytochrome P450 3A4, sequence (P08684 whole entry): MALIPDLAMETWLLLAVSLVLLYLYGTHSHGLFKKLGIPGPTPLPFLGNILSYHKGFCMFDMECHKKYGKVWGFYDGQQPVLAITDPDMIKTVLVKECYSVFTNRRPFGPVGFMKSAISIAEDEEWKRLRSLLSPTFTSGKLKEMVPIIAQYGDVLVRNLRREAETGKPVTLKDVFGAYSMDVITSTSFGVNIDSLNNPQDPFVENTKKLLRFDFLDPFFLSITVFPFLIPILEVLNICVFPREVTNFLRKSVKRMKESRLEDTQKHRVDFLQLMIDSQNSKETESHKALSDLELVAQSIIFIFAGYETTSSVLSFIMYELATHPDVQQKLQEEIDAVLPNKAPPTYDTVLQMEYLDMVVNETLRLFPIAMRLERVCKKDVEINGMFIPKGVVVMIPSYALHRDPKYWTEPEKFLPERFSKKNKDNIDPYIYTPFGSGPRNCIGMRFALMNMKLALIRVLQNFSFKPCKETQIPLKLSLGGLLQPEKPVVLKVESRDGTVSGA
# Cav1.2 (voltage-dependent L-type calcium channel subunit alpha-1C), sequence (Q13936 whole entry): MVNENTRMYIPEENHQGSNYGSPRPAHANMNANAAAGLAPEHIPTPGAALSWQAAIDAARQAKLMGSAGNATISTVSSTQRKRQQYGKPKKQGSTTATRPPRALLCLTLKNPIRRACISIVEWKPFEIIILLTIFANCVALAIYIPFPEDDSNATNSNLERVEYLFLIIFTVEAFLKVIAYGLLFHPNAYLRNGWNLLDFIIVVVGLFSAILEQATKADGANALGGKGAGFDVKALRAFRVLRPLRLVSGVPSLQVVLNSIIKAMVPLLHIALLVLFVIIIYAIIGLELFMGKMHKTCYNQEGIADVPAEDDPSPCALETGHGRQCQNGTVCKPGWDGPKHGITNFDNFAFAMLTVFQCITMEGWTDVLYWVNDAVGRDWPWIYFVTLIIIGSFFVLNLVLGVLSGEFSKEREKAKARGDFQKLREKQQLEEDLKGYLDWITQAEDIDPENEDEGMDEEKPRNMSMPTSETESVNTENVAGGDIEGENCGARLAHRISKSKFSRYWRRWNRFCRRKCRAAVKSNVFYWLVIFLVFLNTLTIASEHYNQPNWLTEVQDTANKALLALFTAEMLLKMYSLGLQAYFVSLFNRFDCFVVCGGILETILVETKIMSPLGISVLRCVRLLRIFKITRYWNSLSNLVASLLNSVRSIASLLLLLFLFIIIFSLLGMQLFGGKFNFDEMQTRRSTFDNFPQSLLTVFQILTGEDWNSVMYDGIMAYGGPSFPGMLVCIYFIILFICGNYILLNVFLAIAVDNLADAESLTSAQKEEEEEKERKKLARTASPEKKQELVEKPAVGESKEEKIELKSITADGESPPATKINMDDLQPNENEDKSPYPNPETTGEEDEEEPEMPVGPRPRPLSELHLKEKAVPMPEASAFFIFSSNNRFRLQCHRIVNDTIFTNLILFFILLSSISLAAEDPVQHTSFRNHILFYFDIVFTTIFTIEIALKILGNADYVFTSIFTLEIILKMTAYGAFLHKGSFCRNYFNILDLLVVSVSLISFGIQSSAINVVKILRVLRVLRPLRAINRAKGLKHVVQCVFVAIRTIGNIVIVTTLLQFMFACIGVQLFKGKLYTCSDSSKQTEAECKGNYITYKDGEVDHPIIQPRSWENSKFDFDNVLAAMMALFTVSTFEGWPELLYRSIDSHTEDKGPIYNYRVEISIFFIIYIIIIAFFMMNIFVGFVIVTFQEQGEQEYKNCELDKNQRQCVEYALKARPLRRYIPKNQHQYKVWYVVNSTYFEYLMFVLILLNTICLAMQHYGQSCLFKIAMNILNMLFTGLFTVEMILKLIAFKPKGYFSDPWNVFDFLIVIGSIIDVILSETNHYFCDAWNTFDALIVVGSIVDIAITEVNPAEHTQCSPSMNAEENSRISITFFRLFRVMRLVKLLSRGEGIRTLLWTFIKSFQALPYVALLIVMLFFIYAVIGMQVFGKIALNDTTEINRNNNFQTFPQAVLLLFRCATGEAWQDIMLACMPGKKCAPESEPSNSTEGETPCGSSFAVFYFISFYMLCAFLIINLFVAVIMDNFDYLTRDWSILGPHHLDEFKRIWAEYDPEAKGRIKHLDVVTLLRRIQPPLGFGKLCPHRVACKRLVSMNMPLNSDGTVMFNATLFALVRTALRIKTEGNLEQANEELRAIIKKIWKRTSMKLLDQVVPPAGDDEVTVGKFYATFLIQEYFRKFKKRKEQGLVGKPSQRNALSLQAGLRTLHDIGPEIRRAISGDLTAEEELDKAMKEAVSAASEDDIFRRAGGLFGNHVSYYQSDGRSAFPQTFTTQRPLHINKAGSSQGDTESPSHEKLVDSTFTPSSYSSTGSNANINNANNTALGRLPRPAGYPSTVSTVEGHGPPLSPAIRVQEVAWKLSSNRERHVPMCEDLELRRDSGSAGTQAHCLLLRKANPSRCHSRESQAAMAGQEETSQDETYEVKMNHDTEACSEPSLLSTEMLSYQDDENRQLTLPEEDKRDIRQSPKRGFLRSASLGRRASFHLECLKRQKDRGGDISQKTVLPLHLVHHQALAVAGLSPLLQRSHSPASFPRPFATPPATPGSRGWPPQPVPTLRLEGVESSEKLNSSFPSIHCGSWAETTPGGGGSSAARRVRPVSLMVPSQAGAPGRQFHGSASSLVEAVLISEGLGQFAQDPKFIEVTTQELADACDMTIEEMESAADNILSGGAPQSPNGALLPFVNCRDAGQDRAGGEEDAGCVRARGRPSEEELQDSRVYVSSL
# Cytochrome P450 2C9, sequence (P11712 whole entry): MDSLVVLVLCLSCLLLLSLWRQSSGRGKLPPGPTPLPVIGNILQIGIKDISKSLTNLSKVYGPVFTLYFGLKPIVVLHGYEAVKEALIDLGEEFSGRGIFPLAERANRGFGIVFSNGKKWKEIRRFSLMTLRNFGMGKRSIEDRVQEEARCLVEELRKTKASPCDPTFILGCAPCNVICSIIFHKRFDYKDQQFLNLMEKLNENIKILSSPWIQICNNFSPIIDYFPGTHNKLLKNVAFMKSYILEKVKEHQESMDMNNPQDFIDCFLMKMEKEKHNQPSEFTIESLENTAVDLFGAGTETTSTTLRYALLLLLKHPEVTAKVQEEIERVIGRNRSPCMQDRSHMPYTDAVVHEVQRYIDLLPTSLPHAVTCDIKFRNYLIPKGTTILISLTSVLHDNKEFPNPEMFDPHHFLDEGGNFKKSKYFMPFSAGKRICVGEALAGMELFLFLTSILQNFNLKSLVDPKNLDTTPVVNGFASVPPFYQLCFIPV
# Cytochrome P450 2D6, sequence (P10635 whole entry): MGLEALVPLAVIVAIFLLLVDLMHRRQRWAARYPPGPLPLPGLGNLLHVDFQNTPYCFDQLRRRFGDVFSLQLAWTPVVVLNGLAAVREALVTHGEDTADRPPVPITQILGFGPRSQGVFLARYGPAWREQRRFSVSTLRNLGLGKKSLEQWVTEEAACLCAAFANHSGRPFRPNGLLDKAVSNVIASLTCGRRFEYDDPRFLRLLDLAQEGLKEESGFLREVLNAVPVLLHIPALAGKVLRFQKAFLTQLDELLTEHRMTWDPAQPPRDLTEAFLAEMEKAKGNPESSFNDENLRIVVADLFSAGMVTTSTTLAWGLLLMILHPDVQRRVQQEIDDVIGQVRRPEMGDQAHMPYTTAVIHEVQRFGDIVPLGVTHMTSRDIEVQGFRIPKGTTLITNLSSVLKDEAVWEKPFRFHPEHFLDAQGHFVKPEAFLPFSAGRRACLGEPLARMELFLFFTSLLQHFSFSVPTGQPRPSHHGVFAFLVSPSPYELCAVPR
smiles,measurement,setting,value
CC(C)(C)NC(=O)Cn1c(-c2ccc(OC(F)(F)F)cc2)cc2cc(C(C)(C)C(=O)NC(C)(C)C)ccc21,clearance,[1],5.6 mL/min/kg
same,bioavailability,[2],68%
same,inhibition at 10 µM,[3],85%
same,pEC50,[4],< 4.52
same,remaining at 1 h,[5],20%
same,remaining at 1 h,[6],20%
same,AUC,Rattus norvegicus [7],0.34 µM·kg·h/mg
same,clearance,[8],64 mL/min/kg
same,half-life,[9],1.4 h
same,AUC,Canis familiaris [10],1.02 µM·kg·h/mg
same,half-life,[11],4.6 h
same,bioavailability,[12],18%
same,pIC50,Cytochrome P450 3A4,< 5.00
same,pIC50,Cytochrome P450 2D6,< 5.00
same,pIC50,Cytochrome P450 2C9,< 5.00
same,Activity,Rattus norvegicus [13],36%
same,Activity,Rattus norvegicus [14],37%
same,Activity,Rattus norvegicus [15],17%
same,Activity,Rattus norvegicus [16],57%
same,Activity,Rattus norvegicus [17],52%
same,Activity,Rattus norvegicus [18],22%
same,Activity,Rattus norvegicus [19],66%
same,Activity,Rattus norvegicus [20],68%
same,Activity,Rattus norvegicus [21],32%
same,Activity,Rattus norvegicus [22],45%
same,Activity,Rattus norvegicus [23],47%
same,Activity,Rattus norvegicus [24],14%
same,Activity,Rattus norvegicus [25],68%
same,Activity,Rattus norvegicus [26],50%
same,Activity,Rattus norvegicus [27],27%
same,Vd,[28],5.1 L/kg
same,Cmax,[29],290 nM
same,concentration at 3 h,[30],750 nM
same,concentration at 3 h,[31],170 nM
same,concentration at 1 h,[32],410 nM
same,concentration at 1 h,[33],260 nM
same,Activity,Rattus norvegicus [34],Toxic
same,Activity,Rattus norvegicus [35],Toxic
same,concentration,Plasma,1900 nM
same,concentration,Brain,1400 nM
same,Activity,Rattus norvegicus [36],Non-toxic
same,Activity,Rattus norvegicus [37],Non-toxic
same,Activity,Rattus norvegicus [38],Active
same,Activity,Canis familiaris [39],Toxic
same,Activity,Canis familiaris [40],32%

# From ChEMBL document CHEMBL1641497, “A potent and selective indole N-type calcium channel (Ca(v)2.2) blocker for the treatment of pain” (Bioorg Med Chem Lett, 2011)
